According to PubChem BioAssay:
Results filed as inconclusive are left out.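 The calls were made as follows, unless noted: active = growth inhibition above 25% in both replicates, a cutoff set 3 SD above the mean; inconclusive = above 25% in only one replicate; inactive = the rest.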

How the values were obtained:
[1] = OD615 S. cerevisiae growth inhibition, permissive medium, pilot counter-assay, permissive growth control for S. cerevisiae lifespan shortening project (AID 705); conditions: OD615, 24 h, at 10 µM, active compounds read high
Procedure, shortened: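 Test system: Saccharomyces cerevisiae strain carrying genetically modified DeaD replicative-lifespan system; buffer or medium: SC raffinose/galactose permissive medium; dosing: one dose 10 µM, DMSO 0.25% final; times: 24 h exposure, 30 °C; measured by: OD at 615 nm; read-out basis: growth inhibition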

[2] = Restrictive medium S. cerevisiae growth inhibition, OD615, pilot screen of yeast lifespan reduction project, restrictive growth control (AID 706;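 active = growth inhibition above a set limit, 3 SD over mean compound inhibition, in both replicates, cut at about 43% in these data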;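 also: modified DeaD lifespan yeast strain shifted to restrictive glucose medium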); conditions: OD615, 48 h, at 10 µM, active compounds read high
Procedure, shortened: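 material = engineered S. cerevisiae DeaD strain | buffer or medium = glucose-based CSMM-D restrictive medium | dosing = one concentration, 10 µM final, 0.25% DMSO | schedule = 4 h pre-growth plus 48 h compound exposure, 30 °C | detection = OD615 absorbance reading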

[3] = viability gain of MRP-1-high H69AR cells under doxorubicin, pilot screen, MRP-1 activator project, CellTiter-Glo, duplicate (AID 807;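 active = viability increase at or above a cutoff of the median across tested compounds plus 3 SD, cut at about 8.5% in these data, passing the limit was not always enough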;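 also: compound pretreatment 18-22 h then 72 h combined with doxorubicin; 0% = doxorubicin alone and 100% = vehicle without doxorubicin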); conditions: H69AR viability with doxorubicin, CellTiter-Glo luminescence; at 10 µM; active compounds read high
[4] = growth suppression of beta-catenin knockout HCT116, pilot screen, human colon tumor cells (AID 823;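 active = cell viability at or below a set limit in both duplicate runs, the limit being the all-compound median minus 4 SD, cut at about 23% in these data, passing the limit was not always enough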;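 also: 0% = wells killed by 20 µM Hyamine and 100% = untreated DMSO cell wells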); conditions: CellTiter-Glo, 60 h, at 10 µM, active compounds read low
[5] = growth suppression of PTEN-deleted HCT116, pilot screen, cell-based, HCT116 clonal line, CellTiter-Glo (AID 824;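 active = viability at or below 27.92% in each of two runs, the all-compound median minus 4 SD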;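 also: 0% = 20 µM Hyamine control and 100% = vehicle cell control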); conditions: 60 h, at 10 µM, active compounds read low
[6] = inhibitors of the yeast RAM network, pilot screen, dse1pr::URA3 reporter, 5-FOA selection (AID 869;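 active = inhibition over a set limit, the all-compound mean plus 3 SD, in both replicate runs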;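 also: 0% = DMSO wells with no growth and 100% = 10 µM 1-NA-PP1 with full growth; RAM network block rescues cells from 5-FOA so hits raise OD615 growth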); conditions: S. cerevisiae dse1pr::URA3 5-FOA growth, OD615, 2 d; at 10 µM; active compounds read high; strain carries analog-sensitive mutant Cbk1 kinase
[7] = RAM signaling pathway blockade in yeast – S. cerevisiae, Pdr1DBD-CYC8 efflux-inhibited sensitized strain, primary screen (AID 1298;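 active = RAM network inhibition above 8.4% in each of two replicates, 3 SD over the compound average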;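 also: 0% = DMSO untreated cells without growth and 100% = 10 µM 1-NA-PP1 full growth; higher means more yeast growth rescued from 5-FOA killing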); conditions: S. cerevisiae cbk1-as DSE1-URA3 strain, 5-FOA growth OD615, 2 d; at 50 µM; active compounds read high

O=C1c2ccccc2C(O)N1Cc1ccco1 (stereo not drawn)
inactive: growth inhibition [1] 5.97% | growth inhibition [2] -0.555% | viability increase [3] -2.36% | viability [4] 93.6% | viability [5] 94.6% | inhibition [6] 0.695% | RAM network inhibition [7] 0.68%

CC(=O)c1sc(N2C(=O)c3oc4ccccc4c(=O)c3C2c2ccc(C)o2)nc1C (stereo not drawn)
inactive: growth inhibition [1] 3.87% | growth inhibition [2] 6.34% | viability increase [3] -3.31% | viability [4] 96.1% | viability [5] 94.3% | inhibition [6] 1.98% | RAM network inhibition [7] -0.52%

COc1ccc(C2SCC(C(=O)O)N2C(C)=O)cc1OC (stereo not drawn)
inactive: growth inhibition [1] 0.095% | growth inhibition [2] 1.78% | viability increase [3] 0.1% | viability [4] 96.5% | viability [5] 102% | inhibition [6] 1.33% | RAM network inhibition [7] 7.78%

CCOc1ccc(C2c3c(oc4cc(C)c(C)cc4c3=O)C(=O)N2CCCN(C)C)cc1OC (stereo not drawn)
inactive: growth inhibition [1] -3.33% | growth inhibition [2] -1.7% | viability increase [3] -1.6% | viability [4] 108% | viability [5] 98% | inhibition [6] -0.13% | RAM network inhibition [7] -0.66%

C=CCOC(=O)C1=C(C)NC(=O)NC1/C=C/c1ccccc1 (stereo not drawn)
inactive: growth inhibition [1] -5.98% | growth inhibition [2] -13.1% | viability increase [3] -0.12% | viability [4] 92.5% | viability [5] 95% | inhibition [6] 2.77% | RAM network inhibition [7] 8.11%

C=CCn1c(=NC(=O)C2CC2)sc2cc(NC(C)=O)ccc21
inactive: growth inhibition [1] -3% | growth inhibition [2] -3.58% | viability increase [3] -4.77% | viability [4] 95.7% | viability [5] 101% | inhibition [6] 0.675% | RAM network inhibition [7] 0.32%

CCCCOC(=O)Nc1sc2c(c1C(=O)OC)CCC2
inactive: growth inhibition [1] -6.32% | growth inhibition [2] 6.97% | viability increase [3] -2.72% | viability [4] 96.2% | viability [5] 92.4% | inhibition [6] 0.325% | RAM network inhibition [7] 8.11%

Nc1nc(-c2ccc3c(c2)CCCC3)cs1
inactive: growth inhibition [1] 2.05% | growth inhibition [2] 29.1% | viability increase [3] -0.58% | viability [4] 86.2% | viability [5] 88.2% | inhibition [6] 0.275% | RAM network inhibition [7] 2.64%

CN(C)S(=O)(=O)c1ccc(NC(=O)C2COc3ccccc3O2)cc1 (stereo not drawn)
inactive: growth inhibition [1] -9.66% | growth inhibition [2] -10.9% | viability increase [3] 0.49% | viability [4] 90.2% | viability [5] 83.8% | inhibition [6] 1.27% | RAM network inhibition [7] 2.63%

CCN1CCN(C(CNS(=O)(=O)c2ccc(OC)cc2)c2cccnc2)CC1 (stereo not drawn)
inactive: growth inhibition [1] -0.57% | growth inhibition [2] 8.5% | viability increase [3] -1.16% | viability [4] 105% | viability [5] 98.2% | inhibition [6] 3.57% | RAM network inhibition [7] 3.38%

CC(=O)N1CCN(CCN=CC2=C(O)CC(c3ccc(Cl)cc3)CC2=O)CC1 (stereo not drawn)
inactive: growth inhibition [1] -8.45% | growth inhibition [2] -3.19% | viability increase [3] 1.98% | viability [4] 99.2% | viability [5] 101% | inhibition [6] 1.2% | RAM network inhibition [7] -0.17%

COCCN(CCOC)C(=O)c1cc2sc3ccccc3c2s1
inactive: growth inhibition [1] -6.12% | growth inhibition [2] -4.95% | viability increase [3] 0.72% | viability [4] 92.4% | viability [5] 90.4% | inhibition [6] 0.11% | RAM network inhibition [7] 0.31%

CCOC(=O)N1CCN(C(=O)C(NC(=O)C2CCC(C)CC2)C(C)C)CC1 (stereo not drawn)
inactive: growth inhibition [1] 10.9% | growth inhibition [2] 7.68% | viability increase [3] -0.76% | viability [4] 101% | viability [5] 99.9% | inhibition [6] -0.215% | RAM network inhibition [7] -0.98%

C=C(C)Cn1c(C2CC(=O)N(Cc3ccccc3)C2)nc2ccccc21 (stereo not drawn)
inactive: growth inhibition [1] -0.245% | growth inhibition [2] -1.79% | viability increase [3] -1.95% | viability [4] 97.1% | viability [5] 93.2% | inhibition [6] 1.46% | RAM network inhibition [7] 2.18%

CCn1cc(C(=O)N2CCN(Cc3ccc4c(c3)OCO4)CC2)c2cc(OC)c(OC)cc2c1=O
inactive: growth inhibition [1] -9.86% | growth inhibition [2] -27.3% | viability increase [3] -5.64% | viability [4] 96.1% | viability [5] 85.9% | inhibition [6] 0.125% | RAM network inhibition [7] 2.76%

CCOc1ccc(C(=O)Nc2cc(C)c3c(=O)oc4ccccc4c3n2)cc1
inactive: growth inhibition [1] -0.2% | growth inhibition [2] 9.54% | viability increase [3] -7.84% | viability [4] 65% | viability [5] 40.8% | inhibition [6] 1.54% | RAM network inhibition [7] 1.29%

COc1ccccc1Nc1nc(N)nc(CN2CCOCC2)n1
inactive: growth inhibition [1] -12.9% | growth inhibition [2] -6.13% | viability increase [3] -0.98% | viability [4] 108% | viability [5] 101% | inhibition [6] 0.845% | RAM network inhibition [7] 3.74%

O=C(NCCN1C(=O)C2C3C=CC(C3)C2C1=O)Nc1ccc(Br)cc1 (stereo not drawn)
inactive: growth inhibition [1] -9% | growth inhibition [2] 9.2% | viability increase [3] -1.13% | viability [4] 103% | viability [5] 88.3% | inhibition [6] 0.81% | RAM network inhibition [7] 0.1%

CC1CN(c2nc3c(c(=O)[nH]c(=O)n3C)n2Cc2ccccc2F)CC(C)O1 (stereo not drawn)
inactive: growth inhibition [1] -3.05% | growth inhibition [2] 2.61% | viability increase [3] -1.3% | viability [4] 99.1% | viability [5] 90.7% | inhibition [6] 1.68% | RAM network inhibition [7] 0.95%

NC(=O)c1ccc(N2CCCCC2)c(N2C(=O)CCC2=O)c1
inactive: growth inhibition [1] -4.77% | growth inhibition [2] -17.9% | viability increase [3] -0.03% | viability [4] 102% | viability [5] 94.6% | inhibition [6] 2.69% | RAM network inhibition [7] 2.67%

OC(COc1ccccc1Cl)CN1CCN(CC(O)COc2ccccc2Cl)CC1 (stereo not drawn)
inactive: growth inhibition [1] 3.62% | growth inhibition [2] -11.8% | viability increase [3] -5.92% | viability [4] 73.3% | viability [5] 81.9% | inhibition [6] 0.495% | RAM network inhibition [7] 3.13%

COC(=O)c1cn(C(C)C(=O)NCc2ccco2)c2ccccc12 (stereo not drawn)
inactive: growth inhibition [1] -16.9% | growth inhibition [2] -23.6% | viability increase [3] -0.53% | viability [4] 102% | viability [5] 102% | inhibition [6] 1.68% | RAM network inhibition [7] 2.95%

Nc1cccc(C(=O)Nc2ccc3nc(-c4cccnc4)[nH]c3c2)c1
inactive: growth inhibition [1] -2% | growth inhibition [2] -4.3% | viability increase [3] -1.88% | viability [4] 109% | viability [5] 102% | inhibition [6] 2.84% | RAM network inhibition [7] 6.1%

Cc1ccc(C2c3c(oc4cc(C)c(C)cc4c3=O)C(=O)N2CCCN2CCOCC2)cc1 (stereo not drawn)
inactive: growth inhibition [1] -5.16% | growth inhibition [2] -18.6% | viability increase [3] -4.87% | viability [4] 83.3% | viability [5] 90% | inhibition [6] 3.33% | RAM network inhibition [7] -0.94%
